Measured values taken from ChEMBL document CHEMBL4513216, “Probing the Open Global Health Chemical Diversity Library for Multistage-Active Starting Points for Next-Generation Antimalarials” (ACS Infect Dis, 2020).

Experiment: Toxicity liver stage against HepG2, at 10uM
Format: cell-based
Parameters: test concentration 10 uM, cell line HepG2-A16-CD81EGFP
Details: human, HepG2-A16-CD81EGFP cells; read-out: INHIBITION
Outline: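 Uninfected HepG2-A16-CD81EGFP cells, 3 × 10^3 per well, 1536-well, plated on prespotted compound at 10 μM final, parasite-free screening media added to match infected plates; puromycin 10 μM positive, DMSO 0.5% negative; run in parallel with 48 h PbLuc assay at 37 °C, 5% CO2; viability by CellTiter-Glo luminescence, normalized to controls.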

SMILES	cytotoxicity at 10 µM [%]
Cc1n[nH]c(C)c1CC(=O)NCCc1ccccc1	13.7
CC(=O)N1CC[C@@]2(O)CCCC[C@H]2[C@@H]1c1ccc2c(c1)OCO2	15.4
COc1ccc(CC(=O)NCCCc2nnc3nc(C)cc(C)n23)cc1	4.45
COc1ccc(C(=O)NCC(c2cccn2C)N2CCCC2)cc1OC (centres undefined)	6.86
N#Cc1cccnc1OC1CCN(C(=O)NCc2ccccc2)CC1	1.38
CS(=O)(=O)N1CCn2c(C(=O)N3CCOCC3)cnc2C1	-4.63
COc1cccc(CNC(=O)c2nc3c(o2)CN(S(C)(=O)=O)C3)c1	8.65
COCCN1C(=O)CC[C@@H]2[C@H]1CCN2C(=O)C1CCOCC1	9.67
Cc1nc(-c2cc(C(=O)N3CCN(C)CC3)c3ccccn23)cn1C	8.73
Cc1ccc(N2CCO[C@@H]3CN(Cc4cccc(C)n4)CC[C@@H]3C2)nn1	7.67
CC1c2ncc(Cn3cncn3)n2CCN1C(=O)c1ccsc1 (centres undefined)	-0.551
O=C(c1ccccc1)N1CCC2(CC1)CC(Oc1ccccc1)CO2 (centres undefined)	16.6
Cc1ncsc1CN1C[C@H](C(=O)NC2CCCC2)[C@@H]2CCO[C@@H]2C1	8.04
CCc1ccc(NC(=O)C2OC(c3cccs3)=NN2C(C)=O)cc1 (centres undefined)	4.64
CCn1nc(C)c2ncnc(N(C)Cc3ccco3)c21	8.88
O=C1N[C@H]2OCCC[C@H]2[C@H](c2ccccc2)N1	-0.675
NC(=O)c1cn[nH]c1C1CCCN1C(=O)COc1ccccc1 (centres undefined)	-3.93
NC(=O)C1(Cc2ccc(-c3ccccc3)cc2)CCNC1 (centres undefined)	11.5
COc1ccc(N2CCC(N(C)C(=O)Nc3ccncc3)CC2)cc1	3.12
CS(=O)(=O)CCSc1nnc(Cc2ccccc2F)o1	0.313
CCC(NC(=O)c1cccc(N2CCCC2=O)c1)c1ccc(OC)cc1 (centres undefined)	-62.3
CNC(=O)Cc1ccc(NC(=O)NCc2nc(C)sc2C)cc1	-4.36
Cc1cc(N(C)C)nc(N2CCn3c(nnc3C(C)C)C2)n1	19
CN(C)C(=O)c1cccc(NC(=O)c2cnn(C)c2)c1	-1.96
CNC(=O)C1CCCCN1C(=O)CCn1cnc2sccc2c1=O (centres undefined)	-7.18
COc1ccsc1C(=O)NC1CCN(c2ccc(C#N)cc2)CC1	-1.03
CCC(O)CN(Cc1ccccc1)S(=O)(=O)c1cnc(C)s1 (centres undefined)	-42.5

SMILES	cytotoxicity at 10 µM [%]
COc1cc(C2(C(=O)N3CCN(CC(C)(C)O)CC3)CC2)ccc1C	-0.0264
CS(=O)(=O)CCN1CCC(Nc2c(Cl)cccc2C#N)CC1	2.22
CC(CS(C)(=O)=O)N(C(=O)c1ccc(Cl)s1)C1CC1 (centres undefined)	1.51
Cc1cc(C)n(-c2cncc(N3CCN(C(=O)CN(C)C)CC3)n2)n1	-2.09
CC(C)(C)c1cc(NC(=O)C2CCCO2)n(-c2ccccn2)n1 (centres undefined)	-1.26
Cc1ccn(-c2ccccc2NCc2cscn2)n1	13.2
CNc1nc(CNC(=O)Nc2cccc(COCCOC(C)C)c2)cs1	8.77
CCc1nccn1C1CCCN(C(=O)c2ccn(-c3ccccc3)n2)C1 (centres undefined)	5.84
Fc1cccc2[nH]c(CN3CCc4cncnc4C3)nc12	-1.03
COc1cc(F)c(NC(=O)N(C)Cc2cc(C)on2)cc1F	-4.25
Cc1nc(C2CCCN2Cc2cc(Cl)c3c(c2)OCCCO3)no1 (centres undefined)	10.3
CC(C)CS(=O)(=O)CC(=O)NC(C)(C)c1cccc(F)c1	-1.12
Cc1nccn1-c1ccc(C(C)Nc2cnn(C)c(=O)c2Cl)cc1 (centres undefined)	18.7
CCCc1noc(CCC(=O)Nc2cc(C(F)(F)F)c[nH]c2=O)n1	-7.21
Cc1cnn(C2CN(CC(=O)N(C)Cc3cccs3)C2)c1	-16.1
CN(Cc1ccc([S+](C)[O-])cc1)c1ccc(C(F)(F)F)cn1 (centres undefined)	-1.32
Cc1cc(=O)[nH]cc1C(=O)N1Cc2ccccc2N(C)CC1C (centres undefined)	0.305
Cc1ccc(CNC(c2ccc(F)cc2)c2nccn2C)o1 (centres undefined)	0.841
Cc1cc(C)cc(NC(=O)N(CCC#N)CCCN(C)C)c1	-49.3
Cc1ccc(OCCC(=O)N(C)CC(=O)Nc2cc(C)on2)c(C)c1	-16.9
CCc1c(C)nc2ccccc2c1N1CCC(C(=O)NC)CC1	3.85
NC(=O)C(NC(=O)c1cc(Cl)c[nH]1)c1ccccc1 (centres undefined)	-0.589
O=C(NC[C@@H]1C[C@@H]2CN(C(=O)CO)C[C@H]2O1)c1ccsc1	-96.5
Cn1cc(CN2C[C@H]3CCC[C@@]3(COc3cccnc3)C2)cn1	-107
CCN(CC)c1ncnc2c1CCN(c1ccc(C)nn1)CC2	-108
CN(C)CCCN(C)C1CCN(c2cccc(-c3cscn3)c2)CC1	-5
Cc1nc(C(C)Nc2nc3c(s2)c(C)nn3C)n[nH]1 (centres undefined)	10.2
